Usually inhibition stands for the share of the control response that was lost under treatment. Lower therefore signals a response near the control.

Our source for the inhibition and EC50 values is ChEMBL document CHEMBL1156395, “Cytotoxic polyacetylenic alcohols from the marine sponge Petrosia species” (2001).

Test [1] deals with Nucleic Acid. The test is described as follows: Inhibition of SV40 DNA replication at 40 uM. It counts as nucleic-acid assay. The conditions noted are these: Betapolyomavirus macacae. In short, it runs like this: (§1)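 Cell-free SV40 origin (pUC) plasmid replication in 40 mM creatine phosphate-di-Tris pH 7.7 with creatine kinase, 7 mM MgCl2, 0.5 mM DTT, 4 mM ATP, 200 µM UTP/GTP/CTP, 100 µM dATP/dGTP/dCTP, 25 µM [3H]dTTP, 0.6 µg SV40 T-Ag and replication proteins. Incubation 90 min at 37 °C; acid-insoluble radioactivity counted. Products checked with [α-32P]dATP on agarose gel.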

The next test relates to SK-MEL-2. The test is described as follows: Cytotoxicity against human SK-MEL-2 cells. It counts as functional. The conditions noted are these: read-out: ED50 (the source's name).
For another test, the system named is XF498. The test is described as follows: Cytotoxicity against human XF498 cells. The settings on record: read-out: ED50 (the source's name). It counts as functional.
Test [2] concerns Nucleic Acid. The test is described as follows: Inhibition of SV40 DNA replication at 20 uM. The settings on record: Betapolyomavirus macacae. It counts as nucleic-acid assay. In short, it runs like this:
as §1

A further test relates to A549. The test is described as follows: Cytotoxicity against human A549 cells. The conditions noted are these: read-out: ED50 (the source's name). The class given is functional.
Another test relates to HCT-15. The test is described as follows: Cytotoxicity against human HCT15 cells. It counts as functional. The conditions noted are these: read-out: ED50 (the source's name).
The test system of another test is SK-OV-3. The test is described as follows: Cytotoxicity against human SKOV3 cells. It counts as functional. The conditions noted are these: read-out: ED50 (the source's name).

Molecules are shown by their SMILES. ≈ marks a conversion by molar mass, not a printed value.

Take `C#C/C=C\CCCCCCCCCCCCC/C=C/C(O)CCCC/C=C\CCCCC#C[C@H](O)C#CCCCCCC/C=C/[C@H](O)C#C` (stereo not given in full): the inhibition with Nucleic Acid [1] turned out to be 55%; in the test on Nucleic Acid [2], 8%. For the same compound, the EC50 in the test on SK-MEL-2 came to 0.5 µg/mL (≈ 0.745 µM); in the test on XF498, 3.5 µg/mL (≈ 5.22 µM); in the test with A549, 4 µg/mL (≈ 5.96 µM); in the test on HCT-15 it was 1.4 µg/mL (≈ 2.09 µM); with SK-OV-3 it was 1.2 µg/mL (≈ 1.79 µM).

For `C#C/C=C\CCCCCCCCCCCCCCC(O)/C=C/CCC/C=C\CCCCC#C[C@H](O)C#CCCCCCC/C=C/[C@H](O)C#C` (stereo not given in full), the inhibition in the test on Nucleic Acid [1] was found to be 55%; with Nucleic Acid [2] it was 8%. Besides, the EC50 was 0.5 µg/mL (≈ 0.745 µM) in the test on SK-MEL-2; 3.5 µg/mL (≈ 5.22 µM) in the test with XF498; 4 µg/mL (≈ 5.96 µM) in the test on A549; 1.4 µg/mL (≈ 2.09 µM) in the test on HCT-15; 1.2 µg/mL (≈ 1.79 µM) with SK-OV-3.

Turning to `C#CCCCCCCCCCCCCCCCCC/C=C\CCCC/C=C\CCCCC#C[C@@H](O)C#CCCCCCCCC[C@@H](O)C#C` [PETROTETRAYNDIOL F], the inhibition with Nucleic Acid [1] was 48%; in the test with Nucleic Acid [2] it was 16%. Besides, the EC50 with SK-MEL-2 worked out at 1.1 µg/mL (≈ 1.63 µM); in the test on XF498, 4.3 µg/mL (≈ 6.39 µM); in the test with A549, 3.7 µg/mL (≈ 5.5 µM); in the test on HCT-15 it was 3.4 µg/mL (≈ 5.05 µM); in the test with SK-OV-3 it was 3.8 µg/mL (≈ 5.65 µM).

As for `C#C/C=C\CCCCCCCCCCCCCC/C=C\CCCCC(O)/C=C/CCCC#C[C@H](O)C#CCCCCCC/C=C/[C@H](O)C#C` (stereo not given in full), the inhibition with Nucleic Acid [1] amounted to 36%; in the test on Nucleic Acid [2] it was 9%. For the same compound, the EC50 in the test on SK-MEL-2 is 1.3 µg/mL (≈ 1.94 µM); with XF498, 4.7 µg/mL (≈ 7 µM); with A549 it was 10 µg/mL (≈ 14.9 µM); with HCT-15, 4 µg/mL (≈ 5.96 µM); in the test on SK-OV-3, 1.8 µg/mL (≈ 2.68 µM).

With `C#C/C=C\CCCCCCCCCCCCCCCC/C=C\CCCC/C=C\CCCCC#C[C@@H](O)C#CCCCCCC/C=C/[C@H](O)C#C`, the inhibition in the test with Nucleic Acid [1] amounted to 38%; in the test with Nucleic Acid [2], 21%. Also, the EC50 in the test on SK-MEL-2 was found to be 1.6 µg/mL (≈ 2.34 µM); with XF498, 5.8 µg/mL (≈ 8.49 µM); in the test on A549 it was 5.2 µg/mL (≈ 7.61 µM); in the test with HCT-15, 3.9 µg/mL (≈ 5.71 µM); in the test on SK-OV-3, 5.1 µg/mL (≈ 7.47 µM).
